Screening data deposited in PubChem BioAssay by several laboratories.
Hits are enriched below; roughly 1.5% of the tested compounds scored in any of these assays.
TPT1 inh: C. albicans TPT1 enzyme inhibition; inhibition, % at 5 µM; hit rate 0.81% among 300,000; recombinant caTPT1, FP RNA substrate dephosphorylation;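 active = inhibition above the mean of all tested compounds plus 3 SD, set per screening campaign, cut at about 24% in these data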
CSN inh: inhibitors of human CSN-mediated cullin deneddylation; hit rate 0.38% among 360,000; Q92905; inhibition, % at 12.5 µM; Purified CSN, SCF-Nedd8-OG deneddylation, fluorescence polarization; AID 651999;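 active = pattern-corrected inhibition above about 35%, with an unprinted fluorescence ratio check between 0.5 and 1.5, limit read from the data, passing the limit was not always enough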
Target sequence (Q92905 whole entry, looked up, one chain of several): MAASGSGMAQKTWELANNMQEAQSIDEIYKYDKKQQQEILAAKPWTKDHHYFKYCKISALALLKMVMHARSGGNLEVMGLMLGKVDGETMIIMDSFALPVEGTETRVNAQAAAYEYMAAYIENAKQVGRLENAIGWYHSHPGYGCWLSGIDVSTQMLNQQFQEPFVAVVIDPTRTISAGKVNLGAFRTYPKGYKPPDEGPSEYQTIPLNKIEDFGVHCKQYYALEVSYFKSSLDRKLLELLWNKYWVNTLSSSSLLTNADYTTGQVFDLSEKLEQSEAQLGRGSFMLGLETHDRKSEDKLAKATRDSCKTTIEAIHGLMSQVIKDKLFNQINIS
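test system = HEK293T-derived human Csn5 enzyme | amount = 0.24 nM Csn5 enzyme, final concentration | medium = Tris/NaCl/DTT buffer, pH 7.5 | schedule = 90 min reaction at room temperature | signal = FP | evaluation = inhibition of Csn5 cleavage, % | compound dosing = single dose of 12.5 µM compound with 0.25% DMSO | probe or stimulus = 10 nM SCFSkp2-Nedd8OG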
Rpn11 block: inhibitors of human proteasome Rpn11 | calls only at 20 µM | AID 588493 | human 26S proteasome, Ub4-pepOG fluorescence polarization; 20S core pre-blocked with epoxomicin | hit rate 0.59% among 360,000;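 active = inhibition at 20 µM, scaled to each plate's controls, above about 33%, limit read from the data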
HNF4A DNA FP: change in binding of human HNF4 alpha to DNA. P41235. HNF4a-FITC DNA binding, fluorescence polarization, 1 h. activity change, % at 10 µM. hit rate 0.3% among 360,000; in the data active = activity change above about 30%, passing the limit was not always enough
TPT1 inh confirm: confirmation of Candida albicans TPT1 inhibitors | shares compounds with TPT1 inh | recombinant caTPT1, fluorescence polarization, RNase T1 coupled | inhibition, % at 5 µM | hit rate 74% among 2,400;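 active = inhibition above the primary screen limit, the mean inhibition of all tested compounds plus 3 SD, cut at about 25% in these data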
RNase T1 inh: counter-screen for TPT1 inhibitors: inhibitors of Aspergillus oryzae RNase T1. shares compounds with TPT1 inh. RNase T1 cleavage, fluorescence polarization, 1536-well. inhibition, % at 5 µM. hit rate 83% among 2,400. AID 2153;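 active = inhibition above the solvent-only control well mean plus 3 SD, limit set per screening run, cut at about 23% in these data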;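 also: inhibitors block cleavage so intact labeled substrate keeps polarization high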
Target sequence (P00651 whole entry, looked up): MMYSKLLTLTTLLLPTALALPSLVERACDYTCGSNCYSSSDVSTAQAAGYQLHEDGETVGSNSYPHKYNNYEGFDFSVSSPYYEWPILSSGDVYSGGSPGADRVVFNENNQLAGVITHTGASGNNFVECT
Rpn11 inh conf: Rpn11 inhibition confirmation, single concentration; shares compounds with Rpn11 block; purified human 26S proteasome, Ub4-pepOG fluorescence polarization; proteasome pretreated with epoxomicin; inhibition, % at 20 µM; hit rate 29% among 1,900
MMP-2 counter: counter-screen for RPN11 inhibitors: inhibition of human MMP-2. shares compounds with Rpn11 block. recombinant MMP-2, FRET peptide cleavage fluorescence. inhibition, % at 20 µM. hit rate 4% among 1,900;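 also: human MMP-2 activated beforehand with APMA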
Thrombin FP: blocks bovine thrombin, flagging nonselective RPN11 hits. bovine thrombin cleavage of Ub4-pepOG, fluorescence polarization. hit rate 13% among 1,900. shares compounds with Rpn11 block. inhibition, % at 20 µM;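 active = mean inhibition at least 40% at 20 µM, or signal 3 deviations below plate average, so some actives read negative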
HNF4A confirm: change in binding of human HNF4 alpha to DNA, retest | shares compounds with HNF4A DNA FP | HNF4A-FITC DNA binding, fluorescence polarization, 1 h | activity change, % at 12.5 µM | hit rate 99% among 210 | AID 1224897; call rule not given here
Large screens that a line does not name were inactive (follow-up assays come after a bar, where shown). Rule as the data show it, unless noted: active = inhibition above about 40%; inactive = the rest.

CC1=CC2C(C3C=CC2(C)C(=O)C3(C)O)C(C)(O)C1=O (centres undefined)	none (no result: TPT1 inh)
CC(C)CN(C(=O)C1CCC1)c1c(N)n(Cc2ccccc2)c(=O)[nH]c1=O	none (no result: TPT1 inh)
O=S(=O)(c1ccc(OCc2ccc(Br)cc2)cc1)N1CCOCC1	none (no result: TPT1 inh)
O=C(COC(=O)c1cc(Cl)nc(Cl)c1)NC1CCCCCC1	none (no result: TPT1 inh)
Cc1cccc2sc(NC(=O)C3CCCN(S(=O)(=O)c4cccc5nonc45)C3)nc12 (centres undefined)	TPT1 inh 43, Rpn11 block active | TPT1 inh confirm 39 | RNase T1 inh 49 | Rpn11 inh conf 41 | MMP-2 counter inactive | Thrombin FP inactive
O=C1c2ccccc2S(=O)(=O)c2cc(N3CCOCC3)ccc21	TPT1 inh 33.7, Rpn11 block active, HNF4A DNA FP 44.5 | TPT1 inh confirm 34.8 | RNase T1 inh 45.8 | Rpn11 inh conf 44.2 | MMP-2 counter inactive | Thrombin FP inactive | HNF4A confirm 50.4
CCOc1ccc2c(c1)/C(=C(\C(Cl)=C(Cl)Cl)[N+](=O)[O-])N2	none
Oc1ccc(N=Nc2nc(-c3ccccc3)c(-c3ccccc3)[nH]2)cc1	TPT1 inh 31, Rpn11 block active | TPT1 inh confirm 42 | RNase T1 inh 55 | Rpn11 inh conf inactive | MMP-2 counter inactive | Thrombin FP inactive
COc1ccc(S(=O)(=O)N2CCN(CC(=O)Nc3c(C)n[nH]c3C)CC2)cc1OC	none (no result: TPT1 inh)
O=C1NC(=S)N(C(=O)c2ccc(F)cc2)/C1=C/c1ccccc1	TPT1 inh 109.5, CSN inh 54.6, HNF4A DNA FP 77.9 (not shown: Rpn11 block) | TPT1 inh confirm 108.5 | RNase T1 inh 115.5 | HNF4A confirm 88.6
COc1ccc(N2CCN(C(=O)Cc3ccc(S(=O)(=O)N4CCOCC4)s3)CC2)cc1	Rpn11 block active | Rpn11 inh conf inactive | MMP-2 counter inactive | Thrombin FP inactive
CCc1noc(C)c1C(=O)OC(C)C(=O)Nc1ccc2c(c1)OCO2 (centres undefined)	none (no result: TPT1 inh)
COc1ccc(/C=C/c2ccc3c(Br)ccc(O)c3n2)cc1	none
COc1cc(/C=C2\SC(=S)N(NC(C)=O)C2=O)ccc1OC(=O)c1ccco1	none (no result: TPT1 inh)
COc1cc(/C=C2\SC(c3ccc(C)cc3)=NC2=O)cc(OC)c1O	TPT1 inh 48, Rpn11 block active | TPT1 inh confirm 67 | RNase T1 inh 79 | Rpn11 inh conf 41 | MMP-2 counter inactive | Thrombin FP inactive
COc1ccccc1CNC(=O)C1(C)CCCCN1C (centres undefined)	none (no result: TPT1 inh)
O=C(c1cccc(Br)c1)c1nc2ccccc2[nH]c1=O	none (no result: TPT1 inh)
O=[N+]([O-])c1ccc(-c2ccc(/C=N/Nc3nc(N4CCCC4)nc(N4CCCC4)n3)o2)cc1	TPT1 inh 28.8, HNF4A DNA FP 32.8 (not shown: Rpn11 block) | TPT1 inh confirm 42.9 | RNase T1 inh 59.1 | HNF4A confirm 35.1
Cc1sc2nc(CSc3nnc(Cc4cccs4)n3C3CCCCC3)[nH]c(=O)c2c1C	TPT1 inh 38, Rpn11 block active | TPT1 inh confirm 66 | RNase T1 inh 74 | Rpn11 inh conf 102 | MMP-2 counter inactive | Thrombin FP 59
N#CCC(=O)Nc1ccc(C(=O)OCC(=O)NC(=O)NCc2ccco2)cc1	CSN inh 36, Rpn11 block active, HNF4A DNA FP 34 (no result: TPT1 inh) | Rpn11 inh conf inactive | MMP-2 counter 41 | Thrombin FP inactive | HNF4A confirm 40
COc1ccc(-c2cc(-c3ccco3)[nH]c(=O)c2C#N)cc1	none
CC1CCCN(c2c([N+](=O)[O-])cc(C(=O)O)cc2[N+](=O)[O-])C1 (centres undefined)	none
COc1cc2nc(C(C)(C)C)oc(=O)c2cc1OC	none
CC(=O)c1sc(N/N=C\c2cccc(Br)c2)nc1C	TPT1 inh 67.3, HNF4A DNA FP 39.4 (not shown: Rpn11 block) | TPT1 inh confirm 77.7 | RNase T1 inh 80.6 | HNF4A confirm 56.9
CCOc1cc(/C=C2\SC(=O)N(c3ccc(O)cc3)C2=O)ccc1O	TPT1 inh 70, Rpn11 block active | TPT1 inh confirm 74 | RNase T1 inh 77 | Rpn11 inh conf inactive | MMP-2 counter inactive | Thrombin FP inactive
C/C(=N\Nc1ccc([N+](=O)[O-])cc1)c1cc2ccccc2o1	TPT1 inh 111, Rpn11 block active, HNF4A DNA FP 56 | TPT1 inh confirm 111 | RNase T1 inh 113 | Rpn11 inh conf 60 | MMP-2 counter inactive | Thrombin FP inactive
CC/C(=N\NC(=O)c1nnn(-c2nonc2N)c1CN(C)c1ccccc1)c1ccccc1	none
Cc1ccc(OCc2ccc(C(=O)Nc3ccc(C(N)=O)cc3)o2)c([N+](=O)[O-])c1	Rpn11 block active | Rpn11 inh conf inactive | MMP-2 counter inactive | Thrombin FP inactive
O=C(Cc1ccc(Cl)cc1)NCCCNC(=O)c1cccnc1	none
COc1ccc(OCC(=O)Nc2cccc(-c3nc4ccccc4o3)c2)cc1	none
Cc1ccc(C)c(NC(=S)/C(=C(\[O-])c2ccc(OC(F)F)cc2)[n+]2ccccc2)c1	none
CC(=O)Nc1cccc(-c2cccc3nccn23)c1	none (no result: TPT1 inh)
CCc1ccc(NC(=O)CCc2nc3sc4c(c3c(=O)[nH]2)CCCC4)cc1	Rpn11 block active | Rpn11 inh conf 55.4 | MMP-2 counter inactive | Thrombin FP inactive
CCOC(=O)c1c(NC(=S)Nc2ccc(Cl)cc2)sc2c1CCN(C)C2	TPT1 inh 91.1, CSN inh 61.4, HNF4A DNA FP 58.1 (not shown: Rpn11 block) | TPT1 inh confirm 87.8 | RNase T1 inh 91.3 | HNF4A confirm 82.6
COc1ccc(-c2ccc3c(c2)S(=O)(=O)c2cccc(C(=O)NC4CCCC4)c2C3=O)cc1OC	Rpn11 block active, HNF4A DNA FP 51 (no result: TPT1 inh) | Rpn11 inh conf inactive | MMP-2 counter inactive | Thrombin FP inactive | HNF4A confirm 57
O=C(Nc1cc(Cl)ccc1Cl)c1cc(-c2ccco2)on1	none
CC(NC(=O)/C(C#N)=C1\N=C(NC(=O)c2ccco2)c2ccccc21)c1ccccc1 (centres undefined)	TPT1 inh 47.3, HNF4A DNA FP 73.6 | TPT1 inh confirm inactive | RNase T1 inh 31.3 | HNF4A confirm 35.5
CCS(=O)(=O)C1=NSC2=NC(=O)/C(=C\c3ccc(OC(=O)c4ccco4)c(OC)c3)C(=N)N21	Rpn11 block active, HNF4A DNA FP 44 | Rpn11 inh conf inactive | MMP-2 counter inactive | Thrombin FP inactive | HNF4A confirm 59
COCCCn1c(C)nnc1SCC(=O)Nc1cccc(C)c1	none (no result: TPT1 inh)
COc1cc(-c2cc(-c3ccc(N)cc3)[nH]c(=O)c2C#N)cc(OC)c1OC	TPT1 inh 102.6, HNF4A DNA FP 54.8 (not shown: Rpn11 block) | TPT1 inh confirm 102.8 | RNase T1 inh 104.7 | HNF4A confirm 82.6
